Activity calls are given as the source filed them. Unless noted, the rule behind the calls is not given here.
Assays:
[1] = target: T1, Histone acetyltransferase p300 (Homo sapiens, UniProt Q09472); assay: Inhibition of recombinant histone acetyltransferase p300 (unknown origin) using dH3-H4 tetramer and [3H]-acetyl-CoA assessed as acetate incorporation after 5 mins by liquid scintillation counting in presence of 1 mM DTT
[2] = Chemical stability of the compound in HTS buffer assessed as GSH adduct formation measured as retention time after 15 mins by UPLC-MS analysis; assay type: physicochemical; conditions: 0.25 h
Summary of the method: (§1)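 Compound (typically 0.5 mM final) incubated in HTS buffer (pH 8.0) for 5, 15 or 30 min, then reduced glutathione added (2 equiv per 1 equiv compound); aliquots analysed by UPLC–MS (BEH C18 column, ELS and 254 nm traces) 5 min after GSH addition, and the same sample re-analysed 15 min later. HTS-like conditions but 5% DMSO, no detergent.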

[3] = target: T1, Histone acetyltransferase p300; assay: Inhibition of recombinant histone acetyltransferase p300 (unknown origin) using dH3-H4 tetramer and [3H]-acetyl-CoA assessed as acetate incorporation […] by liquid scintillation counting; conditions: read-out: IC50
[4] = Fluorescence quenching in HTS buffer with […] CoA assessed as fluorescence signal reduction at 10 uM after 10 mins; assay type: physicochemical
[5] = Fluorescence quenching in HTS buffer assessed as fluorescence signal reduction at 10 uM after 10 mins; assay type: physicochemical
[6] = target: T2, Histone acetyltransferase RTT109 (Saccharomyces cerevisiae (strain ATCC 204508 / S288c) (Baker's yeast)) (UniProt Q07794); assay: Inhibition of Vps75-stimulated recombinant Saccharomyces cerevisiae histone acetyltransferase Rtt109 assessed as H3K27 acetylated product at […] after 45 mins by Slot bolt inhibiton assay
T2 sequence (whole entry): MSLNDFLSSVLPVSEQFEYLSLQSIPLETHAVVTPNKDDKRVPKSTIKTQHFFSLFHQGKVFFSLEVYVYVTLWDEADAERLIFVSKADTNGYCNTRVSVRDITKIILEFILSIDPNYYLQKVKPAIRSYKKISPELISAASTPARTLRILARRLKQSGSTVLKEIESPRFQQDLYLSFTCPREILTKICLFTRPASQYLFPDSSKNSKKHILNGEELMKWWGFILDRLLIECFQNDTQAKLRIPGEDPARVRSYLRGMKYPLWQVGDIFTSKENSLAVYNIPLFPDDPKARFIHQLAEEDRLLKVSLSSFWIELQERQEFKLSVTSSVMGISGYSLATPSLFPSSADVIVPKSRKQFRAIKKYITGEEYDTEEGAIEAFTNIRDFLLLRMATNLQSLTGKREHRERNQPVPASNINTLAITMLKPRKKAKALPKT

[7] = Fluorescence quenching in HTS buffer with 20 uM 7-diethylamino-3-(4'-maleimidyl-phenyl)-4-methylcoumarin assessed as fluorescence signal reduction at 10 uM after 10 mins; assay type: physicochemical
[8] = target: T2, Histone acetyltransferase RTT109 (Saccharomyces cerevisiae (strain ATCC 204508 / S288c) (Baker's yeast)); assay: Inhibition of Vps75-stimulated recombinant Saccharomyces cerevisiae histone acetyltransferase Rtt109 assessed as H3K56 acetylated product at […] after 45 mins by Slot bolt inhibiton assay
[9] = target: T2, Histone acetyltransferase RTT109 (Saccharomyces cerevisiae (strain ATCC 204508 / S288c) (Baker's yeast)); assay: Inhibition of Vps75-stimulated recombinant Saccharomyces cerevisiae histone acetyltransferase Rtt109 using [3H]-acetyl-CoA assessed as acetate incorporation […] by liquid scintillation counting in presence of 1 mM DTT
[10] = Fluorescence quenching assessed as fluorescence signal reduction at 10 uM after 10 mins; assay type: physicochemical
Summary of the method: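 CPM (20 μM final) and CoA (5 μM final) reacted to completion in assay buffer (stable plateau, usually ~5 min); adduct solution added to wells preplated with compound; shaken 5 min, equilibrated 5 min at room temperature; fluorescence intensity read as percent signal reduction versus DMSO controls. Flagged as quencher at >20% signal reduction at 10 μM final compound.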

[11] = target: Histone acetyltransferase GCN5 (Saccharomyces cerevisiae S288c) (UniProt Q03330); assay: Inhibition of yeast histone acetyltransferase Gcn5-Ada2-Ada3 complex using tetramer and [3H]-acetyl-CoA assessed as acetate incorporation […] by liquid scintillation counting in presence of 1 mM DTT
Sequence of Histone acetyltransferase GCN5 (Saccharomyces cerevisiae S288c) (Q03330 whole entry): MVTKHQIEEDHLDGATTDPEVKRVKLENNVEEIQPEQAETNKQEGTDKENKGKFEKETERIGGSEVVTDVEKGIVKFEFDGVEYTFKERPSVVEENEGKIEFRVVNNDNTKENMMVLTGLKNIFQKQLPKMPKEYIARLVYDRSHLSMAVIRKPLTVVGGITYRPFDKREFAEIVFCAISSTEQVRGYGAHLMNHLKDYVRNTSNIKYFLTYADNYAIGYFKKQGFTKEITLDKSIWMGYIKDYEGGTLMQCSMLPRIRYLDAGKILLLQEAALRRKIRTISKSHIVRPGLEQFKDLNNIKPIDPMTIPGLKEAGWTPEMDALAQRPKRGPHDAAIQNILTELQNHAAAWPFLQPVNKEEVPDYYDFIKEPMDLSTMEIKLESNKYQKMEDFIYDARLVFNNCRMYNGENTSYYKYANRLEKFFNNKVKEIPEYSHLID

[12] = Chemical stability of the compound in HTS buffer assessed as GSH adduct formation measured as retention time after 5 mins by UPLC-MS analysis; assay type: physicochemical
Summary of the method: as §1

[13] = target: T3, Lupus La protein (Homo sapiens) (UniProt P05455); assay: Induction of thiol reactivity with La protein (unknown origin) using […] assessed as protein reactivity by ALARM NMR in presence of 20 mM DTT
T3 sequence (whole entry): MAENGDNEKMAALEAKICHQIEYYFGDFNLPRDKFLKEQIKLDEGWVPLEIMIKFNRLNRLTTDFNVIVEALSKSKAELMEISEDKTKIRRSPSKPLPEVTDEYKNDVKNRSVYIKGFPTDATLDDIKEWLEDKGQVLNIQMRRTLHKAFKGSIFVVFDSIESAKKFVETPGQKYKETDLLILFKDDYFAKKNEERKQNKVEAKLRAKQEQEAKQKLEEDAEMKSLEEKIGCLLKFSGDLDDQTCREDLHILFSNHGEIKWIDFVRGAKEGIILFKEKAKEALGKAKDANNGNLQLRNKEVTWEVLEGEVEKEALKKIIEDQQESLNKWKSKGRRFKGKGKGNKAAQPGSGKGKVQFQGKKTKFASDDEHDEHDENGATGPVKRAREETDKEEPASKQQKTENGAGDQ
Summary of the method: (§2)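 ALARM NMR with recombinant La antigen expressed in E. coli Rosetta, 15N-labelled and 13C-labelled at Leu/Ile δ-methyl and Val γ-methyl groups; protein pre-reduced with 20 mM DTT then dialysed DTT-free under N2.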

[14] = target: T3, Lupus La protein (Homo sapiens); assay: Induction of thiol reactivity with La protein (unknown origin) using […] assessed as protein reactivity by ALARM NMR
Summary of the method: as §2

[15] = target: T4, Histone acetyltransferase RTT109 (Saccharomyces cerevisiae (strain ATCC 204508 / S288c) (Baker's yeast), UniProt Q07794); assay: Inhibition of Vps75-stimulated recombinant Saccharomyces cerevisiae histone acetyltransferase Rtt109 using [3H]-acetyl-CoA assessed as acetate incorporation after 30 mins by liquid scintillation counting; conditions: read-out: IC50
T4 sequence (Q07794 whole entry): T2 sequence (whole entry)

[16] = target: T4, Histone acetyltransferase RTT109; assay: Inhibition of Vps75-stimulated recombinant Saccharomyces cerevisiae histone acetyltransferase Rtt109 using Asf1-dH3-H4 as substrate assessed as coenzyme A production after 45 mins by CPM based HTS assay
Summary of the method: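 Recombinant Rtt109–Vps75 at 50 nM, with Asf1–dH3–H4 as substrate and acetyl-CoA as acetyl donor. Buffer contained freshly prepared 0.01% Triton X-100. The CoA product was detected by fluorescence of its CPM adduct. Plates had Z′ ≥0.5. IC50 came from a four-parameter variable-slope fit.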

[17] = target: Histone acetyltransferase GCN5 (Saccharomyces cerevisiae S288c, UniProt Q03330); assay: Inhibition of yeast histone acetyltransferase Gcn5-Ada2-Ada3 complex using tetramer and [3H]-acetyl-CoA assessed as acetate incorporation after 30 mins by liquid scintillation counting; conditions: read-out: IC50
Sequence of Histone acetyltransferase GCN5 (Q03330 whole entry): as the sequence (Q03330 whole entry) above

[18] = Chemical stability of the compound in HTS buffer assessed as GSH adduct formation by UPLC-MS analysis; assay type: physicochemical
Summary of the method: as §1

T1 sequence (Q09472 whole entry): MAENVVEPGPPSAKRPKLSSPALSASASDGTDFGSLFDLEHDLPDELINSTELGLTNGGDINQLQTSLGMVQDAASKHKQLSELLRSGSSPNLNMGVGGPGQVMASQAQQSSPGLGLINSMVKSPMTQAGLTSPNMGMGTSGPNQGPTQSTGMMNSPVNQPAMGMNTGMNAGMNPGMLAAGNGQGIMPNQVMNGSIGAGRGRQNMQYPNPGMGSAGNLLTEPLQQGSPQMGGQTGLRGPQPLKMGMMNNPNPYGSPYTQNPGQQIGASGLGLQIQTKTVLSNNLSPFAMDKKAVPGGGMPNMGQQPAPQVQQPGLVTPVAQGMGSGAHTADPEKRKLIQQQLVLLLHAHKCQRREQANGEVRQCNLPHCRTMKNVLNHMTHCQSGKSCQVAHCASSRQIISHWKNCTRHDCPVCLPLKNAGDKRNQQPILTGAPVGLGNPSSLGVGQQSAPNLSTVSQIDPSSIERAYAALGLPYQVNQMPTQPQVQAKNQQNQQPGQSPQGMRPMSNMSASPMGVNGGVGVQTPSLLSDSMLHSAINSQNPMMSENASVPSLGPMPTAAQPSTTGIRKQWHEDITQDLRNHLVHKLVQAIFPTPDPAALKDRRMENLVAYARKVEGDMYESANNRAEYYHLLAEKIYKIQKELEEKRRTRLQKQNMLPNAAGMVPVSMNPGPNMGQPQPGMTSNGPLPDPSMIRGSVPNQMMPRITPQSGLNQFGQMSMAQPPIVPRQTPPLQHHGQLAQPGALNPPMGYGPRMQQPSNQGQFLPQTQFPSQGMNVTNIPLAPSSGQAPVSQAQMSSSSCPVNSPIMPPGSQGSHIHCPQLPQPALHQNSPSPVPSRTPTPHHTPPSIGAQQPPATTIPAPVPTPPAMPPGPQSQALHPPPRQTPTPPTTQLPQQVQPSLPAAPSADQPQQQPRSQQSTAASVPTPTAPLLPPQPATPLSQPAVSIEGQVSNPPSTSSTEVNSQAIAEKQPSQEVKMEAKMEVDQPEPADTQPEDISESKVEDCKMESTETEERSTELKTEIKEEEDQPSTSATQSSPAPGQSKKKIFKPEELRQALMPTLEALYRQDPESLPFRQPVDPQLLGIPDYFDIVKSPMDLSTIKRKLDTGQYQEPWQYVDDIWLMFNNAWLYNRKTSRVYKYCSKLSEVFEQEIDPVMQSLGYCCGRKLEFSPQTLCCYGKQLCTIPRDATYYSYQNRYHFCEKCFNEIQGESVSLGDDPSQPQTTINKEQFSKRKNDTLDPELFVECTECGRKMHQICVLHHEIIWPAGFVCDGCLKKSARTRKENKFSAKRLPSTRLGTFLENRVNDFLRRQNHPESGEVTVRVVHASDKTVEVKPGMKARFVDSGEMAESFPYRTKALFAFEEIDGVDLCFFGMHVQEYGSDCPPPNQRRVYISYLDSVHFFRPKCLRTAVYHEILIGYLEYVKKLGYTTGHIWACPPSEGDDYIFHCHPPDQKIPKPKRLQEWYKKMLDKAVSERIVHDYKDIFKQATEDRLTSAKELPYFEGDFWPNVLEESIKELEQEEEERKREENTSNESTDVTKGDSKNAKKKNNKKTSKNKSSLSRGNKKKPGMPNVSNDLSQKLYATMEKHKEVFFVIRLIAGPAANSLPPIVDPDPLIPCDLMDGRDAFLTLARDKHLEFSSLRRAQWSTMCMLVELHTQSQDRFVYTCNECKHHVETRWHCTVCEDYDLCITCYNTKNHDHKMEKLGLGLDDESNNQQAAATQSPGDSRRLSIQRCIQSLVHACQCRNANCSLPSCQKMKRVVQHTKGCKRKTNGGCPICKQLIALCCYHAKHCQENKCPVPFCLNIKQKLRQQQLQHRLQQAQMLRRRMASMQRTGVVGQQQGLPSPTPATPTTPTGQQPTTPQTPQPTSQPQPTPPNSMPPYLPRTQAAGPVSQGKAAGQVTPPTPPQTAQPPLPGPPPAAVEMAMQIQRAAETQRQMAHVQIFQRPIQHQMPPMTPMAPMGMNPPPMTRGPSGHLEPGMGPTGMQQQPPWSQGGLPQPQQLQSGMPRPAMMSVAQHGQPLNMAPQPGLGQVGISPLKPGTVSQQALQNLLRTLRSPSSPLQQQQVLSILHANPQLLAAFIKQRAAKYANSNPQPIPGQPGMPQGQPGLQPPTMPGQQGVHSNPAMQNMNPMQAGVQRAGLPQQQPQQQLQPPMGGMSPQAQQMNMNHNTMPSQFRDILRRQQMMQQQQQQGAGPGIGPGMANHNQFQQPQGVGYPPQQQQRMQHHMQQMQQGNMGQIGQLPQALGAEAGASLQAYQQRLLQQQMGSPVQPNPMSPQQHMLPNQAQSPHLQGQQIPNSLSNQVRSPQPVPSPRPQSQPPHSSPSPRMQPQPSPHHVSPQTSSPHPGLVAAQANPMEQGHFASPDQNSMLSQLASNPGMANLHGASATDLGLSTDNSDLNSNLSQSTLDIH

Row | SMILES | Activity [1] | Retention_time [2] [min] | IC50 [3] [nM] | Activity [4] | Activity [5] | Activity [6] | Activity [7] | Activity [8] | Activity [9] | Activity [10] | Activity [11] | Retention_time [12] [min] | Activity [13] | Activity [14] | IC50 [15] [nM] | IC50 ([16]; read-out: IC50) [nM] | IC50 [17] [nM] | Stability [18] | IC50 [16]
1 | O=S(=O)(Nc1cc(Sc2nnnn2-c2ccccc2)c(O)c2ccccc12)c1ccccc1 | Active | 3.28 | 3100 | Not Active | Not Active | Active | Not Active | Active | Active | Not Active | Active | 3.4 | – | – | – | – | – | – | –
2 | O=[N+]([O-])c1cc(Br)c2nsnc2c1Sc1ncnc2[nH]cnc12 | Active | – | 2200 | Not Active | Not Active | Active | Not Active | Active | Active | Not Active | Active | – | inactive | Active | 3900 | 2800 | 4600 | Unstable | –
3 | O=C(O)c1ccc(-n2nnnc2SC2=CS(=O)(=O)c3ccccc32)cc1 | Active | – | 7500 | Not Active | Not Active | Active | Not Active | Active | Active | Not Active | Active | – | inactive | Active | 15000 | 8800 | 11000 | Unstable | –
4 | O=S(=O)(Nc1cc(Cl)c(O)c2ccccc12)c1ccc(Br)cc1 | Active | 3.28 | 1800 | Not Active | Not Active | Active | Not Active | Active | Active | Not Active | Active | 3.65 | – | – | 1600 | 2500 | 1200 | – | –
5 | O=C1CC(Sc2nnc(-c3ccccc3O)o2)C(=O)N1c1ccc(Br)cc1 (stereo not given) | Active | – | 3700 | Not Active | Not Active | Active | Not Active | Active | Active | Not Active | Active | – | inactive | Active | 3900 | 15000 | 27000 | Unstable | –
6 | O=C(O)CCSc1cc(NS(=O)(=O)c2ccc(Br)cc2)c2ccccc2c1O | Active | 3.28 | 1000 | Not Active | Not Active | – | Active | – | – | Not Active | Active | 3.67 | inactive | Active | 520 | – | 650 | – | Not Active
7 | O=C(O)CSc1cc(NS(=O)(=O)c2ccc(C(=O)O)cc2)c2ccccc2c1O | Active | 3.28 | 660 | Not Active | Not Active | – | Active | – | – | Not Active | Active | 3.27 | – | – | 150 | – | 1300 | – | Not Active
8 | CNc1nc(-c2ccccc2)[n+](-c2ccccc2)s1.[Cl-] | Active | – | 1900 | Not Active | Not Active | Active | Not Active | Active | Active | Not Active | Active | – | inactive | Active | – | – | 7500 | Unstable | –

— ChEMBL document CHEMBL3414544, “PAINS in the assay: chemical mechanisms of assay interference and promiscuous enzymatic inhibition observed during a sulfhydryl-scavenging HTS” (J Med Chem, 2015)
